Entries after “also recorded” stand apart in the source; their conditions may differ. Like-named read-outs stand apart in the source and are kept apart here.
Legend:
NMDAR [1] = assay: NMDA-induced increase in [Ca2+]c, calcium imaging; assay type: cell-based, rat; settings: for IC50: read-out: IC50, inhibition of NMDA-induced increases in [Ca2+]c
[2] = tested on: NCXrev (reverse Na+/Ca2+ exchanger); assay: Gramicidin-induced; assay type: cell-based, rat; settings: for efficacy of inhibition of gramicidin-induced increase in [Ca2+]c / IC50: 5 μM gramicidin; for efficacy of inhibition of gramicidin-induced increase in [Ca2+]c: 1 μM MK801, 50 μM memantine, 200 μM AP-5 (Fig. 3); for IC50: read-out: IC50, inhibition of gramicidin-induced increase in [Ca2+]c, bath with 5 μM nifedipine and 1 mM ouabain, Suppl. Fig. 6
[3] = tested on: cultured hippocampal neurons; assay type: cell-based, rat
[4] = tested on: cultured hippocampal neurons; assay: Glutamate-induced increase in [Na+]c, fluorescence imaging; assay type: cell-based, rat; settings: 25 μM glutamate plus 10 μM glycine; for effect on glutamate-induced increase in [Na+]c: Sodium Green, 10 μM EIPA, 10 μM MK801; for effect on glutamate-induced increases in [Na+]c: SBFI, 1 μM MK801, 50 μM memantine, 200 μM AP-5
[5] = tested on: cultured hippocampal neurons; assay: NMDA-induced DCD, calcium imaging; assay type: cell-based, rat; settings: 30 μM NMDA plus 10 μM glycine; MK801 1 μM, memantine 10 μM, AP-5 20 μM; Suppl. Fig. 3
NMDAR [6] = assay: NMDA-induced ion currents, whole-cell voltage-clamp; assay type: cell-based, rat
[7] = tested on: cultured hippocampal neurons; assay: Glutamate-induced plasma membrane depolarization; assay type: cell-based, rat; settings: Annine-6plus; 25 μM glutamate plus 10 μM glycine; 1 μM MK801, 50 μM memantine, 200 μM AP-5
In short: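 Rat P1 hippocampal neurons, glia-free, 12–14 DIV, in standard NaCl bath (pH 7.4). Loaded with 4 μM Annine-6plus for 5 min at room temperature; excitation 480 nm, emission >570 nm; F480 expressed as F/F0. Inhibitors in 0.2% DMSO. 142 mM KCl substituted for NaCl at end for full depolarization. Depolarization shown as % resting potential over time; mean ± s.e.m., n=3.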

[8] = tested on: cultured hippocampal neurons; assay: NMDA-induced increase in [Na+]c; assay type: cell-based, rat; settings: MK801 1 μM, memantine 10 μM, AP-5 20 μM; Suppl. Fig. 4
[9] = tested on: cultured hippocampal neurons; assay: NMDA-induced plasma membrane depolarization; assay type: cell-based, rat; settings: 30 μM NMDA plus 10 μM glycine; MK801 1 μM, memantine 10 μM, AP-5 20 μM; Suppl. Fig. 5
NCXrev = assay: NCXrev-mediated ion currents, voltage ramp whole-cell patch-clamp; assay type: cell-based, rat; settings: 5 mM Ni2+, 10 μM KB-R7943, 10 μM MK801, 50 μM memantine, 50 μM AP-5
neurons = settings: ref Levy and Lipton, 1990; cited from earlier work
[10] = tested on: cultured hippocampal neurons; settings: CNQX 10–100 μM; ref Brustovetsky et al., 2011; cited from earlier work
forward mode of NCX = assay: Forward mode of NCX; assay type: cell-based; settings: authors' unpublished data
NMDAR [11] = settings: read-out: IC50, inhibition of NMDAR; ref Brustovetsky et al., 2011; cited from earlier work
[12] = rat cultured hippocampal neurons, Suppl. Fig. 1
[13] = whole-cell voltage-clamp, Suppl. Fig. 2

Compound	effect on glutamate-induced DCD [3]	effect on glutamate-induced increase in [Na+]c [4]	extent of inhibition of NMDA-induced increases in [Ca2+]c (NMDAR [1]; [12])	IC50 (NMDAR [1]; [12])	efficacy of inhibition of gramicidin-induced increase in [Ca2+]c [2]	IC50 [2]	effect on DCD induced by NMDA [5]	effect on NMDA-induced ion currents (NMDAR [6]; [13])	effect on glutamate-induced increases in [Na+]c [4]	effect on glutamate-induced plasma membrane depolarization [7]	effect on [Na+]c elevated after NMDA application [8]	effect on plasma membrane depolarization induced by NMDA [9]	effect on NCXrev-mediated ion currents (NCXrev)	effect on forward mode of NCX (forward mode of NCX)	other results
CCN(c1nc(N)c(C(=O)NC(=N)N)nc1Cl)C(C)C [EIPA, 5-(N-ethyl-N-isopropyl)amiloride]	failed to prevent or attenuate	significantly attenuated	–	–	–	–	–	–	–	–	–	–	–	–	effect on NMDA-induced increase in [Ca2+]c (NMDAR [1]; EIPA 10 μM, Suppl. Fig. 9): inhibited neither NMDAR nor NCXrev; effect on gramicidin-induced increase in [Ca2+]c ([2]; EIPA 10 μM, Suppl. Fig. 9): inhibited neither NMDAR nor NCXrev
N[C@H](CCCP(=O)(O)O)C(=O)O [AP-5, D-(−)-2-Amino-5-phosphonopentanoic acid]	failed to prevent DCD; also recorded: failed to prevent or attenuate	–	completely inhibited	2200 ± 30 nM	much less efficacious	2800 ± 700 nM	completely prevented DCD	inhibited NMDA-induced ion currents	neither attenuated	nor prevented	significantly lowered	completely prevented	practically without effect	–	neuroprotection against glutamate excitotoxicity (neurons): only moderately effective
N#Cc1cc2[nH]c(=O)c(=O)[nH]c2cc1[N+](=O)[O-] [CNQX, 6-cyano-7-nitroquinoxaline-2,3-dione]	–	–	–	–	–	–	–	–	–	–	–	–	–	–	effect on glutamate-induced DCD [10]: had no effect
C[C@]12N[C@H](Cc3ccccc31)c1ccccc12 [MK801]	completely prevented	failed to prevent or diminish	completely inhibited	200 ± 40 nM	very effectively inhibited	500 ± 80 nM	completely prevented DCD	inhibited NMDA-induced ion currents	neither attenuated	nor prevented	significantly lowered	completely prevented	inhibited	not affected	–
CC12CC3CC(C)(C1)CC(N)(C3)C2 [memantine]	completely prevented	–	–	–	very effectively inhibited	17100 ± 240 nM	completely prevented DCD	–	neither attenuated	nor prevented	significantly lowered	completely prevented	inhibited	not affected	extent of inhibition of NMDA-induced increases in [Ca2+]c (NMDAR [1]): completely inhibited; IC50 (NMDAR [1]): 3600 ± 50 nM; effect on NMDA-induced ion currents (NMDAR [6]): inhibited NMDA-induced ion currents
N=C(N)SCCc1ccc(OCc2ccc([N+](=O)[O-])cc2)cc1 [KB-R7943]	failed to prevent DCD	–	–	–	–	–	–	–	–	–	–	–	strongly attenuated	–	IC50 (NMDAR [11]): 13400 ± 3600 nM

— publication PMC3299854 (Neurobiology of Disease, 2012)
